ChEMBL document CHEMBL1131170 (J Med Chem, 1998)
Calls of active or inactive are those of the source. The rule behind the calls is not given here.

Columns and labels:
[1] = target: T1, Protein farnesyltransferase (Homo sapiens, UniProt P49354+P49356); experiment: inhibitory activity against human Farnesyltransferase; type: protein-complex assay
Procedure, shortened: (§1)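 Compounds in 100% DMSO diluted 20-fold, giving 5% DMSO final. Farnesyl transfer measured; IC50 determined.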

[2] = target: T1, Protein farnesyltransferase; experiment: (§2) Inhibition of human Farnesyltransferase; type: protein-complex assay; details: concentration not given here; procedure, shortened: as §1
[3] = target: T1, Protein farnesyltransferase; experiment: as §2; type: protein-complex assay; details: concentration not given here; procedure, shortened: as §1; remark: listed apart in the source
[4] = target: T1, Protein farnesyltransferase; experiment: as §2; type: protein-complex assay; procedure, shortened: as §1
[5] = target: T1, Protein farnesyltransferase; experiment: as §2; type: protein-complex assay; procedure, shortened: as §1; remark: listed apart in the source
[6] = target: T1, Protein farnesyltransferase; experiment: as §2; type: protein-complex assay; procedure, shortened: as §1; remark: listed apart in the source
[7] = target: T1, Protein farnesyltransferase; experiment: as §2; type: protein-complex assay; procedure, shortened: as §1; remark: listed apart in the source
[8] = target: T1, Protein farnesyltransferase; experiment: as §2; type: protein-complex assay; procedure, shortened: as §1; remark: listed apart in the source
[9] = target: T1, Protein farnesyltransferase; experiment: as §2; type: protein-complex assay; procedure, shortened: as §1; remark: listed apart in the source
[10] = target: T1, Protein farnesyltransferase; experiment: Inhibition of human Farnesyltransferase using Ras-CVLS; type: protein-complex assay
[11] = inhibition of human Geranylgeranyl transferase using Ras-CVIM
[12] = Inhibition of human Geranylgeranyl transferase using Ras-CAIL
[13] = tested on: HepG2; experiment: Inhibition of cholesterol biosynthesis in HepG2 cells at 16 uM; type: functional; details: Homo sapiens
Procedure, shortened: (§3)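 HepG2 cells seeded at 2 × 10^5/well on day 0, fed delipidated-serum medium on day 3 and again on day 5, when compounds in DMSO were added for 4 h. Labeled with [14C]acetate (3 µCi/mL) for 2 h, then saponified, acidified, petroleum ether extracted twice, TLC on silica (petroleum ether–ethyl ether–acetic acid 75:25:1), phosphor imaging; incorporation into cholesterol.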

[14] = tested on: HepG2; experiment: Inhibition of cholesterol biosynthesis in HepG2 cells at 32 uM; type: functional; details: Homo sapiens; procedure, shortened: as §3
[15] = tested on: HepG2; experiment: Inhibition of cholesterol biosynthesis in HepG2 cells at 81 uM; type: functional; details: Homo sapiens; procedure, shortened: as §3
[16] = target: T1, Protein farnesyltransferase; experiment: Inhibitory activity against human Farnesyltransferase; type: protein-complex assay; procedure, shortened: as §1
[17] = target: T1, Protein farnesyltransferase; experiment: Inhibition of human Farnesyltransferase at 100 uM; type: protein-complex assay
[18] = tested on: HepG2; experiment: Inhibition of cholesterol biosynthesis in HepG2 cells at 21 uM; type: functional; details: Homo sapiens; procedure, shortened: as §3
[19] = tested on: HepG2; experiment: Inhibition of cholesterol biosynthesis in HepG2 cells at 106 uM; type: functional; details: Homo sapiens; procedure, shortened: as §3
[20] = tested on: HepG2; experiment: Inhibition of cholesterol biosynthesis in HepG2 cells at 42 uM; type: functional; details: Homo sapiens; procedure, shortened: as §3
[21] = target: T1, Protein farnesyltransferase; experiment: as §2; type: protein-complex assay; procedure, shortened: as §1; remark: listed apart in the source
[22] = target: T1, Protein farnesyltransferase; experiment: Inhibition of human Farnesyltransferase, inactive at 100 uM; type: protein-complex assay
[23] = tested on: HepG2; experiment: Inhibition of cholesterol biosynthesis in HepG2 cells at 2.5 uM; type: functional; details: Homo sapiens
Procedure, shortened: (§4)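 HepG2 cells seeded on day 0; fresh medium with delipidated serum on day 3 and again on day 5, when compounds (DMSO stocks) were added for 4 h. Extracts were separated by silica TLC (petroleum ether–ethyl ether–acetic acid 75:25:1) and quantified by phosphor imaging as cholesterol incorporation.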

[24] = tested on: HepG2; experiment: Inhibition of cholesterol biosynthesis in HepG2 cells at 25 uM; type: functional; details: Homo sapiens; procedure, shortened: as §4

IC50 [1] [µM]	IC50 [16] [µM]	Compound	other results
–	> 100	CCOC(=O)C[C@H](C[C@@]1(C)C(=O)CCC2C3CCC(C(C)CCCC(C)C)[C@@]3(C)CCC21)C(=O)O (stereo not given in full)	–
–	60	CC[C@H]1CC(=O)[C@](C)(CCC(=O)O)C2CC[C@]3(C)C(C(C)CCCC(C)C)CCC3C21 (stereo not given in full)	–
–	21	CC(C)CCCC(C)C1CCC2C3CC[C@@H](C(=O)O)[C@](C)(CCC(=O)O)C3CC[C@]12C (stereo not given in full)	–
> 100	–	COC(=O)CC[C@@]1(C)C(=O)C[C@H](C)C2C3CCC(C(C)CCCC(C)C)[C@@]3(C)CCC21 (stereo not given in full)	–
–	1.2	CC(C)CCCC(C)C1CCC2C3CCC(=O)C(CCC(=O)O)C3CC[C@]12C (stereo not given in full)	–
> 100	–	CCOC(=O)C[C@@H]1C[C@@]2(C)C(=CC1=O)CCC1C3CCC(C(C)CCCC(C)C)[C@@]3(C)CCC12 (stereo not given in full)	–
–	3	CC[C@H]1CC(=O)[C@](C)(C[C@@H](CC(=O)O)C(=O)O)C2CC[C@]3(C)C(C(C)CCCC(C)C)CCC3C21 (stereo not given in full)	–
–	0.9	CC(C)CCCC(C)C1CCC2C3C(CC[C@]12C)[C@@](C)(CCC(=O)O)C(=O)C[C@@H]3C (stereo not given in full)	–
> 100	–	CC(C)CCCC(C)C1CCC2C3CCC4=CC(=O)[C@H](CC(=O)O)C[C@]4(C)C3CC[C@]12C (stereo not given in full)	–
–	31	CC(CCC(=O)O)C1CCC2C3C(CC[C@]12C)[C@@](C)(CCC(=O)O)C(=O)C[C@@H]3C (stereo not given in full)	–
–	40	CCOC(=O)C[C@H](C[C@@]1(C)C(=O)C[C@H](CC)C2C3CCC(C(C)CCCC(C)C)[C@@]3(C)CCC21)C(=O)O (stereo not given in full)	–
–	0.04	CC(C)CCCC(C)C1CCC2C3C(CC[C@]12C)[C@@](C)(C[C@@H](CC(=O)O)C(=O)O)C(=O)C[C@@H]3C (stereo not given in full)	–
–	40	CC(C)CCCC(C)C1CCC2C3CCC(=O)[C@](C)(CCC(=O)O)C3CC[C@]12C (stereo not given in full)	–
> 100	–	CC[C@H]1CC2=CC(=O)CC[C@]2(C)C2CC[C@]3(C)C(C(C)CCCC(C)C)CCC3C21 (stereo not given in full)	–

The remaining lines, values behind:

Compound	IC50 [1] [µM]	IC50 [16] [µM]	other results
C[C@]12CCC(=O)C=C1CCC1C2C(=O)C[C@@]2(C)C1CCC2(O)C(=O)COC(=O)CCC(=O)O (stereo not given in full)	24	–	–
C[C@H](CCC(O)C(C)(C)O)[C@H]1CC[C@@]2(C)C3=C(CC[C@]12C)[C@@]1(C)C[C@@H](OC(=O)CC(C)(O)CC(=O)O)C(=O)C(C)(C)[C@@H]1CC3 (stereo not given in full) [CLAVARIC ACID]	–	–	inhibition [2]: 81%; inhibition [3]: 84%; FPTase activity (fM ug-1 min-1) [4]: 2390; FPTase activity (fM ug-1 min-1) [5]: 694; FPTase activity (fM ug-1 min-1) [6]: 3340; FPTase activity (fM ug-1 min-1) [7]: 7340; inhibition ([7]; concentration not given here): 70%; FPTase activity (fM ug-1 min-1) [8]: 592; FPTase activity (fM ug-1 min-1) [9]: 3330; IC50 [10]: 0.35 µM; IC50 [11]: > 50 µM; IC50 [12]: 21 µM; inhibition at 16 µM [13]: 0%; inhibition at 32 µM [14]: 0%; inhibition at 81 µM [15]: 69%
CCC(CC)C(=O)OCC(=O)[C@@]1(O)CCC2C3CCC4=CC(=O)CC[C@]4(C)C3[C@@H](O)C[C@@]21C (stereo not given in full)	> 100	–	–
C[C@]12CCC(=O)C=C1CC[C@@H]1[C@@H]2[C@@H](O)C[C@@]2(C)[C@H]1CC[C@]2(O)C(=O)COC(=O)CCC(=O)O	–	–	inhibition [17]: 46%
C[C@]12CCC(=O)C=C1CCC1C2C(=O)C[C@@]2(C)C1CC[C@]2(O)C(=O)COC(=O)CC(CC(=O)O)C(=O)O (stereo not given in full)	50	–	–
CC(CCC(=O)O)C1CC[C@H]2[C@@H]3CCC4CC(=O)CC[C@]4(C)[C@H]3CC(=O)[C@]12C (stereo not given in full)	–	–	inhibition [17]: 33%
CC(=O)OCC(=O)[C@@]1(O)C(C)CC2C3CCC4=CC(=O)C=C[C@]4(C)C3=CC[C@@]21C (stereo not given in full)	40	–	–
C[C@]12C=C(C=O)C(=O)C=C1CCC1C2C(=O)C[C@@]2(C)C1CC[C@@]21OCOC12COCO2 (stereo not given in full)	1.2	–	–
CC(C)(CC(=O)O)CC(=O)OCC(=O)[C@@]1(O)CCC2C3CCC4=CC(=O)C=C[C@]4(C)[C@@]3(F)[C@@H](O)C[C@@]21C (stereo not given in full)	–	–	inhibition [17]: 63%
C[C@H](CCC(O)C(C)(C)O)[C@H]1CC[C@@]2(C)C3=C(CC[C@]12C)[C@@]1(C)C[C@@H](O)C(=O)C(C)(C)[C@@H]1CC3 (stereo not given in full) [CLAVARINONE]	15	–	IC50 [10]: 8 µM; IC50 [11]: > 50 µM; IC50 [12]: 35 µM; inhibition at 21 µM [18]: 59%; inhibition at 106 µM [19]: 97%; inhibition at 42 µM [20]: 74%
CC(C)=CCCC(C)C1CC[C@@]2(C)C3=C(CC[C@]12C)[C@@]1(C)CCC(=O)C(C)(C)C1CC3 (stereo not given in full)	12	–	–
C[C@]12C=CC(=O)C=C1CC[C@@H]1[C@@H]2[C@@H](O)C[C@@]2(C)[C@H]1CC[C@]2(O)C(=O)COC(=O)CCC(=O)O	–	–	inhibition [17]: 36%
CC(=O)OCC(=O)[C@@]1(O)CCC2C3CCC4=CC(=O)CC[C@]4(C)C3CC[C@@]21C (stereo not given in full)	–	–	inhibition [17]: 6%
CC(C)C(=O)OCC(=O)[C@@]1(O)CCC2C3CCC4=CC(=O)CC[C@]4(C)C3C(=O)C[C@@]21C (stereo not given in full)	15	–	–
CC(C)CCCC(C)C1CCC2C3CCC(=O)[C@](C)(C[C@@H](CC(=O)O)C(=O)O)C3CC[C@]12C (stereo not given in full)	–	–	IC50 [21]: 0.19 µM
C[C@@H]1CC2C3CCC4=CC(=O)C=C[C@]4(C)C3C(=O)C[C@]2(C)[C@]12OCOC21COCO1 (stereo not given in full)	> 100	–	–
CC(=O)OCC(=O)[C@@]1(O)CCC2C3CCC4=CC(=O)CC[C@]4(C)C3[C@@H](O)C[C@@]21C (stereo not given in full)	–	–	inhibition [17]: 6%
CC(C)CCCC(C)C1CCC2C3CC=C4C(C)(C)C(=O)CC[C@]4(C)C3CC[C@]12C (stereo not given in full)	–	–	inhibition [22]: inactive
C[C@]12C=C(C3OCCO3)C(=O)C=C1CCC1C2C(=O)C[C@@]2(C)C1CC[C@@]21OCOC12COCO2 (stereo not given in full)	38	–	–
C[C@H]1CC2C3CCC4=CC(=O)C=C[C@]4(C)C3C(=O)C[C@]2(C)[C@]12OCOC21COCO1 (stereo not given in full)	96	–	–
C[C@]12CC(=O)C3C(CCC4=CC(=O)CC[C@@]43C)C1CCC2C(=O)CO (stereo not given in full)	> 100	–	–
C[C@]1(C(=O)O)C(=O)CCC2C1C(=O)C[C@@]1(C)C2CC[C@@]12OCOC21COCO1 (stereo not given in full)	–	> 100	–
CC(C)C(=O)OCC(=O)C1CCC2C3CCC(=O)[C@](C)(CCC(=O)O)C3C(=O)C[C@]12C (stereo not given in full)	–	40	–
CCC(CC)C(=O)OCC(=O)[C@@]1(O)CCC2C3CCC4=CC(=O)CC[C@]4(C)C3C(=O)C[C@@]21C (stereo not given in full)	56	–	–
C[C@]1(CCC(=O)O)C(=O)CCC2C1C(=O)C[C@@]1(C)C2CC[C@@]12OCOC21COCO1 (stereo not given in full)	–	29	–
CC(CCCC(C)(C)O)[C@H]1CC[C@H]2C3CC=C4C[C@@H](O)CC[C@]4(C)[C@H]3CC[C@]12C (stereo not given in full)	–	–	inhibition at 2.5 µM [23]: 87%; inhibition at 25 µM [24]: 90%
CC(=O)OCC(=O)[C@@]1(O)CC[C@H]2[C@@H]3CCC4=CC(=O)CC[C@]4(C)[C@H]3C(=O)C[C@@]21C [CORTISONE ACETATE]	12	–	–
COC(=O)CC[C@@]1(C)C(=O)CCC2C1C(=O)C[C@@]1(C)C2CC[C@@]12OCOC21COCO1 (stereo not given in full)	–	26	–
CC(C)(CC(=O)O)CC(=O)OCC(=O)[C@@]1(O)CCC2C3CCC4=CC(=O)CC[C@]4(C)[C@@]3(F)[C@@H](O)C[C@@]21C (stereo not given in full)	48	–	–
CC(=O)C1CCC2C3CCC(=O)[C@](C)(CCC(=O)O)C3C(=O)C[C@]12C (stereo not given in full)	–	> 100	–
